Results taken from ChEMBL document CHEMBL3227978, “Azetidine derivatives of tricyclic antidepressant agents” (J Med Chem, 1979).
The source made the active and inactive calls. The calls are words filed in the database; no cut-off is given here.

Key:
Mus musculus [1] = test: Antidepressant activity in ICEM:CET (SPF Caw) mouse assessed as antagonism of reserpine-induced hypothermia at 25 mg/kg, po administered via gavage 30 mins before reserpine challenge measured 4 hrs after reserpine treatment; format: functional, organism-based; design: dose 25 mg/kg
How it was run: (§1)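 Male mice, 18-22 g, groups of ten, housed the evening before with a 9-h fast and water until 2 h before testing. Gavage dosing at 25 mg/kg in 0.5% Methocel, 30 min before reserpine 2.5 mg/kg ip in 0.5% acetic acid. Read blind: blepharospasm scored (Rubin scale) at 1 h, rectal thermocouple temperature at 4 h.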

Mus musculus [2] = test: Antidepressant activity in ICEM:CET (SPF Caw) mouse assessed as antagonism of reserpine-induced blepharospasm at 25 mg/kg, po administered via gavage 30 mins before reserpine challenge measured 1 hr after reserpine treatment; format: functional, organism-based; design: dose 25 mg/kg; how it was run: as §1
Mus musculus [3] = test: Antidepressant activity in po dosed ICEM:CET (SPF Caw) mouse assessed as antagonism of reserpine-induced blepharospasm administered via gavage 30 mins before reserpine challenge measured 1 hr after reserpine treatment; format: functional
How it was run: (§2)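 Groups of ten male mice (18-22 g), fasted 9 h with water until 2 h pre-test. Oral gavage in 0.5% Methocel at doses below the 25 mg/kg screen, 30 min before reserpine 2.5 mg/kg ip. Blepharospasm scored blind at 1 h, rectal temperature at 4 h. ED50 estimated by eye-fit linear plots on semilogarithmic paper.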

Mus musculus [4] = test: Anticonvulsant activity in po dosed ICEM:CET (SPF Caw) mouse assessed as antagonism of pentylenetetrazole-induced flexor-extensor tonic convulsions administered via gavage 30 mins before pentylenetetrazole challenge; format: functional
How it was run: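 Male mice, 18-22 g, dosed orally by gavage in 0.5% Methocel (0.1 mL/10 g), starting at a 50 mg/kg screening dose, then graded doses. Pentylenetetrazole 130 mg/kg ip given 30 min later. Ten mice per dose and for controls. Dose preventing flexor-extensor tonic convulsions in 50% of animals read from dose-response curves (ED50).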

Mus musculus [5] = test: (§3) Orientative acute toxicity in po dosed ICEM:CET (SPF Caw) mouse administered via gavage measured for 60 mins after drug dosing by Irwin's test; format: organism-based; conditions: in vivo, 1 h
How it was run: (§4)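 Male ICEM:CET (SPF Caw) mice, 18-22 g. Oral gavage, suspended or dissolved in 0.5% Methocel at 0.1 mL/10 g body weight. Doses of at least 25, 50, 100, 200, 400 and 800 mg/kg, four animals per dose. Animals were observed closely for 60 min after dosing during Irwin's symptomatologic test, and an approximate LD50 was estimated.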

Mus musculus [6] = test: Antidepressant activity in po dosed ICEM:CET (SPF Caw) mouse assessed as antagonism of reserpine-induced hypothermia administered via gavage 30 mins before reserpine challenge measured 4 hrs after reserpine treatment; format: functional; how it was run: as §2
[7] = as §3; format: organism-based; conditions: ICEM:CET (SPF Caw), in vivo; how it was run: as §4
[8] = Mus musculus, ICEM:CET(SPF Caw), po, read-out: ED50

Which Activity (Mus musculus [1]) does the source give for `c1ccc2c(c1)CCc1ccccc1N2CC1CNC1` here?
Its Activity is “inactive”.

And the Activity (Mus musculus [2])?
Its Activity is “inactive”.

With `CC(C)N1CC(N2c3ccccc3COc3ccccc32)C1` as the molecule, how does the Activity (Mus musculus [1]) read?
The Activity was “inactive”.

And the Activity (Mus musculus [2])?
Its Activity is “inactive”.

For `CC(C)(C)N1CC(N2c3ccccc3COc3ccccc32)C1`, which Activity (Mus musculus [1]) is on record?
Its Activity is “inactive”.

And the Activity (Mus musculus [2])?
The Activity was “inactive”.

With `CC(C)(C)N1CC(N2c3ccccc3CCc3ccc(Cl)cc32)C1` as the molecule, how does the Activity (Mus musculus [1]) read?
Its Activity is “inactive”.

What about the Activity (Mus musculus [2]) of the same molecule?
The Activity was “inactive”.

With `c1ccc2c(c1)COc1ccccc1N2CC1CNC1` as the molecule, how does the Activity (Mus musculus [1]) read?
Its Activity is “inactive”.

What about the Activity (Mus musculus [2]) of the same molecule?
The Activity was “inactive”.

With `CNC1CN(C2c3ccccc3COc3ccccc32)C1.O=C(O)/C=C/C(=O)O` (single isomer, unassigned; (-)) as the molecule, how does the ED50 (Mus musculus [3]) read?
Its ED50 is 1.3 mg/kg.

And the ED50 (Mus musculus [4])?
The ED50 was >50 mg/kg.

What about the LD50 (Mus musculus [5]) of the same molecule?
Its LD50 is 100 mg/kg.

What about the ED50 (Mus musculus [6]) of the same molecule?
The ED50 was 14.1 mg/kg.

For `CC(C)N1CC(CN2c3ccccc3COc3ccccc32)C1`, which Activity (Mus musculus [1]) is on record?
The Activity was “inactive”.

What about the Activity (Mus musculus [2]) of the same molecule?
The Activity was “inactive”.

Which results are given for `CC(C)(C)N1CC(N2c3ccccc3Sc3ccccc32)C1`?
Activity (Mus musculus [1]): inactive; Activity (Mus musculus [2]): inactive

With `c1ccc2c(c1)COc1ccccc1N2C1CNC1` as the molecule, how does the Activity (Mus musculus [1]) read?
Its Activity is “inactive”.

What about the Activity (Mus musculus [2]) of the same molecule?
Its Activity is “inactive”.

Which results are given for `CC(C)(C)N1CC(N2c3ccccc3C=Cc3ccccc32)C1`?
Activity (Mus musculus [1]): inactive; Activity (Mus musculus [2]): inactive

For `c1ccc2c(c1)Sc1ccccc1N2C1CNC1`, which Activity (Mus musculus [1]) is on record?
Its Activity is “inactive”.

What about the Activity (Mus musculus [2]) of the same molecule?
The Activity was “inactive”.

Which Activity (Mus musculus [1]) does the source give for `CN1CC(N2c3ccccc3CCc3ccccc32)C1` here?
Its Activity is “inactive”.

And the Activity (Mus musculus [2])?
Its Activity is “inactive”.

Which Activity (Mus musculus [1]) does the source give for `CC(C)(C)N1CC(N2c3ccccc3Sc3ccc(Cl)cc32)C1` here?
The Activity was “inactive”.

And the Activity (Mus musculus [2])?
Its Activity is “inactive”.

What does the source list for `c1ccc2c(c1)CCc1ccccc1N2C1CNC1`?
Activity (Mus musculus [1]): inactive; Activity (Mus musculus [2]): inactive

Which Activity (Mus musculus [1]) does the source give for `CC(C)N1CC(N2c3ccccc3CCc3ccccc32)C1` here?
Its Activity is “inactive”.

What about the Activity (Mus musculus [2]) of the same molecule?
The Activity was “inactive”.

What does the source list for `CC(C)(C)N1CC(N2c3ccccc3CCc3ccccc32)C1`?
Activity (Mus musculus [1]): inactive; Activity (Mus musculus [2]): inactive

Which Activity (Mus musculus [1]) does the source give for `CC(C)(C)N1CC(N2c3ccccc3Sc3ccc(C(F)(F)F)cc32)C1` here?
Its Activity is “inactive”.

And the Activity (Mus musculus [2])?
The Activity was “inactive”.

Which ED50 (Mus musculus [3]; [8]) does the source give for `CN(C)C1CN(C2c3ccccc3CCc3ccccc32)C1` here?
The ED50 was 7 mg/kg.

And the ED50 (Mus musculus [4]; [8])?
Its ED50 is 21.5 mg/kg.

What about the LD50 at 1 h [7] of the same molecule?
The LD50 at 1 h was 400 mg/kg.

What about the ED50 (Mus musculus [6]; [8]) of the same molecule?
Its ED50 is 12.5 mg/kg.

Which results are given for `CN(C)C1CN(C2c3ccccc3COc3ccccc32)C1` (centres undefined)?
ED50 (Mus musculus [3]; [8]): 5.6 mg/kg; ED50 (Mus musculus [4]; [8]): 28.5 mg/kg; LD50 at 1 h [7]: 100 mg/kg; ED50 (Mus musculus [6]; [8]): 23 mg/kg

For `c1ccc2c(c1)CCc1ccccc1C2N1CC(NC2CCCCC2)C1`, which ED50 (Mus musculus [3]; [8]) is on record?
Its ED50 is > 25 mg/kg.

What about the ED50 (Mus musculus [4]; [8]) of the same molecule?
The ED50 was > 50 mg/kg.

And the LD50 at 1 h [7]?
The LD50 at 1 h was 400 mg/kg.

What about the ED50 (Mus musculus [6]; [8]) of the same molecule?
Its ED50 is > 25 mg/kg.

With `C#CCN(CC#C)C1CN(C2c3ccccc3CCc3ccccc32)C1` as the molecule, how does the ED50 (Mus musculus [3]; [8]) read?
Its ED50 is > 25 mg/kg.

And the ED50 (Mus musculus [4]; [8])?
The ED50 was 38 mg/kg.

What about the LD50 at 1 h [7] of the same molecule?
The LD50 at 1 h was > 800 mg/kg.

What about the ED50 (Mus musculus [6]; [8]) of the same molecule?
The ED50 was 21 mg/kg.

What does the source list for `CC(C)N1CC(CN2c3ccccc3CCc3ccccc32)C1`?
Activity (Mus musculus [1]): inactive; Activity (Mus musculus [2]): inactive
